From paper PMC4873341 (Molecular cancer therapeutics, 2016)
Read-outs that look alike come from different tables or passages of the source. Values belong to the compound of their own block, whether it stands above or below them.

Assays:
[1] = tested on: Hh pathway; format: cell-based; conditions: for Hh pathway inhibition by single drug at subtherapeutic dose: posaconazole 1 μM, KAAD-cyclopamine 10 nM, vismodegib 20 nM, SHHN CM; for Induction of Hh pathway activation by sterol alone: Shh-Light2 cells, absence of SHHN conditioned medium
[2] = tested on: Hh pathway (Ptch-/- murine embryonic fibroblast cells); format: cell-based; conditions: Mus musculus, read-out: IC50 of Hh pathway inhibition
[3] = tested on: SMOA1 (SMO W539L) mutant; format: cell-based; conditions: Shh-Light2 SmoA1 cells
[4] = target: SMO (Mus musculus, UniProt P56726); test: Fluorescent BODIPY-cyclopamine competition assay; format: binding; conditions: BODIPY-cyclopamine 5 nM
Sequence of SMO (P56726 33-793): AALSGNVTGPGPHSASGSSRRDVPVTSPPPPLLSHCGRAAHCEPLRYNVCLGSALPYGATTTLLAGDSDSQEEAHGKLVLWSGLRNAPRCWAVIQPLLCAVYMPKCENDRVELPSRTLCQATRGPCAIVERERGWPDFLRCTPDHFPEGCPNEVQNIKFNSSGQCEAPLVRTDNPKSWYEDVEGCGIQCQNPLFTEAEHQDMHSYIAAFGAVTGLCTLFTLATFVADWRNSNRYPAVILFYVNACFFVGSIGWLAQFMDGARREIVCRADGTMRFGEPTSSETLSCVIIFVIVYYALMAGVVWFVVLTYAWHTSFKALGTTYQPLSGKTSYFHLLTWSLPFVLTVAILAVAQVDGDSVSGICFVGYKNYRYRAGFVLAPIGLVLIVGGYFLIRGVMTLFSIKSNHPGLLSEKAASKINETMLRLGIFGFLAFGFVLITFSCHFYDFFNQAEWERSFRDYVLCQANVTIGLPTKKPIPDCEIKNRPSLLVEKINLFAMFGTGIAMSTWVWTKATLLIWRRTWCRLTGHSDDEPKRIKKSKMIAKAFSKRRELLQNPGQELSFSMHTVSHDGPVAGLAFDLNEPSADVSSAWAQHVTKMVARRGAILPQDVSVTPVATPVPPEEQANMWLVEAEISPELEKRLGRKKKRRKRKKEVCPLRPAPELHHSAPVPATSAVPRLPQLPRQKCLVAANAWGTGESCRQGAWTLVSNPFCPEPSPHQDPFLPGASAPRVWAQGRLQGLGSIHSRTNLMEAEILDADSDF

[5] = tested on: Hh pathway (SMO); test: SHH-Light2 reporter assay stimulated with SAG; format: cell-based; conditions: for EC50: read-out: EC50 of SAG
[6] = tested on: Hh pathway (SMO); test: SHH-Light2 reporter assay stimulated with 20; format: cell-based
[7] = tested on: ASZ and BSZ basal cell carcinoma cells; test: Quantitative PCR of Gli1 transcript in ASZ and BSZ basal cell carcinoma cells; format: cell-based, murine; conditions: posaconazole 1 μM; KAAD-cyclopamine 40 nM; GDC-0449 40 nM; 2 days
[8] = tested on: SMO accumulation in primary cilia; format: cell-based; conditions: SHHN and posaconazole 7.5 μM; ~87% with SHHN and vehicle; p < 0.0001
In short: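 NIH-3T3 cells were stimulated with SHHN conditioned medium together with 7.5 μM test compound or vehicle. Cells were immunostained for SMO (rabbit polyclonal, 1:750) and acetylated tubulin (mouse monoclonal, 1:1000), then detected with AlexaFluor 488 and 594 secondaries. Confocal images were scored for the percentage of primary cilia with SMO; mean ± S.D. of at least 7 fields.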

[9] = Plasma pharmacokinetic study, single oral dose; format: in vivo, Balb-c mice; conditions: for AUC(0-t) / Cmax: Balb-c, mouse, plasma, po
In short: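 Balb-c mice, given acidified drinking water (pH 2.5), received one oral gavage of test-compound oral suspension diluted in sterile water (30 or 60 mg/kg). Mice were killed at various times. Plasma was extracted with methanol/formic acid containing tolbutamide internal standard and analysed by LC-MS/MS (C18 column). Parameters came from noncompartmental analysis; 3 mice per time point, mean ± S.D.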

[10] = tested on: murine Ptch+/-;p53-/- BCC allografts; test: Tumor growth of subcutaneous BCC allografts; format: in vivo, mice; conditions: 30 mg/kg or 60 mg/kg twice-daily, oral gavage; p < 0.005
[11] = tested on: Hh pathway in allografted BCC tumors; test: Gli1 mRNA in allografted BCC tumors; format: in vivo, mice; conditions: 30 or 60 mg/kg twice per day by oral gavage for 5 days; p = 0.0224, p = 0.0033
[12] = tested on: BCC tumors; test: Necrosis scoring of H&E sections of BCC tumors; format: in vivo, mice; conditions: posaconazole treated vs vehicle control; p = 0.0028
[13] = tested on: drug-resistant SMO mutants (D477G, E522K, G457S, S392N, D388N, N223D, L225R); format: cell-based, murine
[14] = tested on: cytochrome P450 (CYP) 3A4; conditions: cited from earlier work
[15] = tested on: CYP2C9; conditions: cited from earlier work
[16] = tested on: CYP 1A2; conditions: cited from earlier work
[17] = tested on: CYP 2C8; conditions: cited from earlier work
[18] = tested on: CYP 2D6; conditions: cited from earlier work
[19] = tested on: CYP 2E1; conditions: cited from earlier work
[20] = tested on: CYP2C19; conditions: cited from earlier work
[21] = tested on: SMO-G457S; format: cell-based, murine
[22] = increasing concentrations of posaconazole
[23] = higher than human values of ref 41

Decrease of the IC50 of posaconazole by KAAD-cyclopamine ([1]; increasing concentrations of KAAD-cyclopamine): ~ 2.5 fold | IC50 ([6]; Shh Light2, read-out: IC50 of pathway activation by 20(S)-hydroxycholesterol): 164 nM | AUC(0-t) ([9]; 30 mg/kg): 245 µg·h/mL | Cmax ([9]; 30 mg/kg): 16100 ng/mL | AUC(0-t) ([9]; 60 mg/kg): 288 µg·h/mL | Cmax ([9]; 60 mg/kg): 15900 ng/mL | AUC0-24h, murine 30 mg/kg relative to human 800 mg single dose [9, 23]: ~ 5 x | Plasma Cmax, murine 30 mg/kg relative to human 800 mg single dose [9, 23]: ~ 12 x
SMILES: CC[C@@H]([C@H](C)O)n1ncn(-c2ccc(N3CCN(c4ccc(OC[C@@H]5CO[C@@](Cn6cncn6)(c6ccc(F)cc6F)C5)cc4)CC3)cc2)c1=O [posaconazole]
Hh pathway inhibition by single drug at subtherapeutic dose [1]: partially inhibited the Hh pathway | IC50 [2]: 986 nM | Inhibition of pathway activity [3]: no inhibitory effect | Fluorescence of BODIPY-cyclopamine bound to SMO ([4]; increasing concentrations up to 10 μM): did not significantly decrease the fluorescence | Effect on maximal induction of pathway activation by SAG ([5]; posaconazole 0 to 7.5 μM): significantly decreased the maximal induction of pathway activation | Effect on the EC50 of SAG ([5]; posaconazole 0 to 7.5 μM): did not significantly alter the EC50 of SAG | Effect on maximal pathway activation of 20(S)-hydroxycholesterol [6, 22]: decreased maximal pathway activation | Effect on the EC50 of 20(S)-hydroxycholesterol [6, 22]: did not significantly alter the EC50 of the oxysterol | Pathway inhibition as measured by Gli1 mRNA, single drug [7]: significantly inhibited the pathway | Primary cilia with SMO accumulation [8]: ~ 16% | Tumor growth compared to vehicle control [10]: significantly suppressed tumor growth | Hh pathway inhibition in tumors as measured by Gli1 mRNA [11]: significant inhibition of the Hh pathway | Tumor necrosis (necrosis score 0-3) [12]: significant levels of necrosis | Activity against drug-resistant SMO mutants, single drug ([13]; Smo-/- fibroblasts, SHHN CM): showed inhibitory activity against all of the tested drug-resistant SMO mutants | CYP3A4 inhibition [14]: inhibits | CYP2C9 inhibition [15]: does not inhibit | CYP1A2 inhibition [16]: does not inhibit | CYP2C8 inhibition [17]: does not inhibit | CYP2D6 inhibition [18]: does not inhibit | CYP2E1 inhibition [19]: does not inhibit

SMILES: CNC1CCC(N(Cc2cccc(-c3ccncc3)c2)C(=O)c2sc3ccccc3c2Cl)CC1 (stereo not drawn) [SAG]
EC50 ([5]; 0 nM KAAD-cyclopamine): 34 nM | EC50 ([5]; with 100 nM KAAD-cyclopamine): 244 nM

SMILES: CC(O)C(C)n1ncn(-c2ccc(N3CCN(c4ccc(OCC5COC(Cn6cncn6)(c6ccc(Cl)cc6Cl)O5)cc4)CC3)cc2)c1=O (stereo not drawn) [hydroxy-itraconazole]
CYP3A4 inhibition [14]: strong inhibitors and substrates | CYP2C9 inhibition [15]: weaker inhibitors | CYP2C19 inhibition [20]: weaker inhibitors

SMILES: Cc1c(C(=O)Nc2ccc(N3C[C@@H](C)O[C@@H](C)C3)nc2)cccc1-c1ccc(OC(F)(F)F)cc1 [sonidegib]
Response of sonidegib-resistant SMO mutants ([13]; sonidegib 0.5 μM (~80x IC50)): resistant | Response of SMO-G457S ([21]; sonidegib 0.05 μM): resistant | Response of SMO-G457S ([21]; sonidegib 0.5 μM): inhibited

SMILES: CC1=C2C[C@H]3[C@@H](CC=C4CC(=O)CC[C@@]43C)[C@@H]2CC[C@]12O[C@@H]1C[C@H](C)CN(CCNC(=O)CCCCCNC(=O)CCc3ccccc3)[C@H]1[C@H]2C [KAAD-cyclopamine]
Hh pathway inhibition by single drug at subtherapeutic dose [1]: partially inhibited the Hh pathway | IC50 ([1]; read-out: IC50 of Hh pathway inhibition (given as 1x IC50), SHH-Light2 cells): 20 nM | Fluorescence of BODIPY-cyclopamine bound to SMO ([4]; KAAD-cyclopamine 200 nM and 400 nM): reduced the fluorescence of BD bound to SMO to baseline levels | Shift (increase) of the EC50 of SAG ([5]; KAAD-cyclopamine 20 nM (1x IC50)): ~ 3.5 fold | Pathway inhibition as measured by Gli1 mRNA, single drug [7]: significantly inhibited the pathway

SMILES: CC(C)CCC[C@@H](C)[C@H]1CC[C@H]2[C@@H]3CC=C4C[C@@H](O)CC[C@]4(C)[C@H]3CC[C@]12C [cholesterol]
Induction of Hh pathway activation by sterol alone [1]: insufficient to induce Hh pathway activation

SMILES: CCC(C)n1ncn(-c2ccc(N3CCN(c4ccc(OCC5COC(Cn6cncn6)(c6ccc(Cl)cc6Cl)O5)cc4)CC3)cc2)c1=O (stereo not drawn) [itraconazole]
CYP3A4 inhibition [14]: strong inhibitors and substrates | CYP2C9 inhibition [15]: weaker inhibitors | CYP2C19 inhibition [20]: weaker inhibitors

SMILES: CC(C)=CCC[C@@H](C)[C@H]1CC[C@H]2[C@@H]3CC=C4C[C@@H](O)CC[C@]4(C)[C@H]3CC[C@]12C [desmosterol]
Induction of Hh pathway activation by sterol alone [1]: insufficient to induce Hh pathway activation

SMILES: CC(C)CCC[C@@H](C)[C@H]1CC[C@H]2C3=CC[C@H]4C[C@@H](O)CC[C@]4(C)[C@H]3CC[C@]12C [lathosterol]
Induction of Hh pathway activation by sterol alone [1]: insufficient to induce Hh pathway activation

IC50 ([1]; Shh Light2, read-out: No detectable inhibition of the Hh pathway up to): > 40000 nM
SMILES: C[C@@H](c1ncncc1F)[C@](O)(Cn1cncn1)c1ccc(F)cc1F [voriconazole]

SMILES: CS(=O)(=O)c1ccc(C(=O)Nc2ccc(Cl)c(-c3ccccn3)c2)c(Cl)c1 [vismodegib]
Hh pathway inhibition by single drug at subtherapeutic dose [1]: partially inhibited the Hh pathway | Pathway inhibition as measured by Gli1 mRNA, single drug [7]: significantly inhibited the pathway | Response of vismodegib-resistant SMO mutants (D477G, E522K) ([13]; vismodegib 0.5 μM (~40x IC50)): resistant
